Test results reported in ChEMBL document CHEMBL1139304, “Synthesis, antichagasic in vitro evaluation, cytotoxicity assays, molecular modeling and SAR/QSAR studies of a 2-phenyl-3-(1-phenyl-1H-pyrazol-4-yl)-acrylic acid benzylidene-carbohydrazide series” (Bioorg Med Chem, 2009).
Activity calls are given as the source filed them. The rule behind the calls is not given here.

Assays:
Trypanosoma cruzi [1] = experiment: Trypanocidal activity against Trypanosoma cruzi Y in Swiss albino mouse blood after 24 hrs; type: functional, organism-based
Outline: (§1)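 Blood was drawn by cardiac puncture from Swiss albino mice infected with T. cruzi Y strain at peak parasitaemia (day 7). It was diluted with healthy mouse blood to 2.10⁶ forms/mL. Compounds from DMSO stocks were tested at 100, 250 and 500, in triplicate, at 4 °C. Parasites were counted after 24 h against infected blood with matched DMSO. IC50 was converted to molar pIC50.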

[2] = Cytotoxicity against BALB/c mouse peritoneal cavity cells at 100 ug/mL after 20 hrs by MTT assay; type: cell-based
Outline: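 Peritoneal cells came from male Balb/c mice (18–25 g). They were washed in RPMI and resuspended in RPMI with 10% FBS and antibiotics, with viable cells counted by Trypan blue. Cells at 2 × 10⁵/well were held 30 min at 37 °C, 5% CO₂, exposed to compound for 20 h, then given MTT for 4 h. Formazan was dissolved in DMSO and read at 490 nm. Viability was taken as % of control OD, with ≥5% death counted as cytotoxic.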

Trypanosoma cruzi [3] = experiment: Trypanocidal activity against Trypanosoma cruzi Y in Swiss albino mouse blood at 500 ug/mL after 24 hrs; type: functional, organism-based; outline: as §1

Row | Compound | IC50 (Trypanosoma cruzi [1]; read-out: IC50) | IC50 (Trypanosoma cruzi [1]; read-out: pIC50 (converted)) | Activity [2] | IC50 (Trypanosoma cruzi [3]) | pIC50 (Trypanosoma cruzi [3])
1 | O=C(N/N=C/c1ccccc1)/C(=C/c1cnn(-c2ccccc2)c1)c1ccc(F)cc1 | 7830 µM | 7760 µM | 0% |  | 
2 | O=C(N/N=C/c1ccc(O)cc1)/C(=C/c1cnn(-c2ccccc2)c1)c1ccccc1 | 760 µM | 759 µM | 12.32% |  | 
3 | COc1ccc(/C(=C\c2cnn(-c3ccccc3)c2)C(=O)N/N=C/c2ccc(C#N)cc2)cc1 | 1310 µM | 1320 µM | 14.35% |  | 
4 | O=C(N/N=C/c1ccc(Br)cc1)/C(=C/c1cnn(-c2ccccc2)c1)c1ccc(C(F)(F)F)cc1 | 620 µM | 617 µM | 0% |  | 
5 | CN(C)c1ccc(/C=N/NC(=O)/C(=C/c2cnn(-c3ccccc3)c2)c2ccccc2)cc1 | 200 µM | 200 µM | 0% |  | 
6 | O=C(N/N=C/c1ccc([N+](=O)[O-])cc1)/C(=C/c1cnn(-c2ccccc2)c1)c1ccc(C(F)(F)F)cc1 | 750 µM | 741 µM | 0% |  | 
7 | COc1ccc(/C(=C\c2cnn(-c3ccccc3)c2)C(=O)N/N=C/c2ccc([N+](=O)[O-])cc2)cc1 | 980 µM | 977 µM | 11.22% |  | 
8 | O=C(N/N=C/c1ccc(F)cc1)/C(=C/c1cnn(-c2ccccc2)c1)c1ccccc1 | 2440 µM | 2450 µM | 0% |  | 
9 | O=C(N/N=C/c1ccc([N+](=O)[O-])cc1)/C(=C/c1cnn(-c2ccccc2)c1)c1ccccc1 | 30 µM | 28.2 µM | 19.4% |  | 
10 | CCOc1ccc(/C=N/NC(=O)/C(=C/c2cnn(-c3ccccc3)c2)c2ccccc2)cc1 | 380 µM | 380 µM | 0% |  | 
11 | N#Cc1ccc(/C=N/NC(=O)/C(=C/c2cnn(-c3ccccc3)c2)c2ccc(F)cc2)cc1 | 50 µM | 53.7 µM | 0% |  | 
12 | COc1ccc(/C=N/NC(=O)/C(=C/c2cnn(-c3ccccc3)c2)c2ccc(F)cc2)cc1 | 340 µM | 339 µM | 14.8% |  | 
13 | O=C(N/N=C/c1ccc(Cl)cc1)/C(=C/c1cnn(-c2ccccc2)c1)c1ccccc1 | 8590 µM | 8510 µM | 0% |  | 
14 | N#Cc1ccc(/C=N/NC(=O)/C(=C/c2cnn(-c3ccccc3)c2)c2ccccc2)cc1 | 1870 µM | 1860 µM | 0% |  | 
15 | CN(C)c1ccc(/C=N/NC(=O)/C(=C/c2cnn(-c3ccccc3)c2)c2ccc(F)cc2)cc1 | 890 µM | 891 µM | 12.2% |  | 
16 | NNC(=O)/C(=C/c1cnn(-c2ccccc2)c1)c1ccccc1 | 2810 µM | 2820 µM | 0% |  | 
17 | O=C(N/N=C/c1ccccc1)/C(=C/c1cnn(-c2ccccc2)c1)c1ccc(Br)cc1 |  |  |  | Not Active | inactive
18 | COc1ccc(/C(=C\c2cnn(-c3ccccc3)c2)C(=O)N/N=C/c2ccc(Br)cc2)cc1 | 930 µM | 933 µM | 0% |  | 
19 | N#Cc1ccc(/C=N/NC(=O)/C(=C/c2cnn(-c3ccccc3)c2)c2ccc(C(F)(F)F)cc2)cc1 | 590 µM | 589 µM | 0% |  | 
20 | COc1ccc(/C=N/NC(=O)/C(=C/c2cnn(-c3ccccc3)c2)c2ccccc2)cc1 | 1510 µM | 1510 µM | 0% |  | 
21 | O=C(N/N=C/c1ccccc1)/C(=C/c1cnn(-c2ccccc2)c1)c1ccccc1 | 190 µM | 191 µM | 4% |  | 
22 | CN(C)c1ccc(/C=N/NC(=O)/C(=C/c2cnn(-c3ccccc3)c2)c2ccc(O)cc2)cc1 | 1880 µM | 1860 µM | 12.94% |  | 
23 | CN(C)c1ccc(/C=N/NC(=O)/C(=C/c2cnn(-c3ccccc3)c2)c2ccc(Br)cc2)cc1 | 700 µM | 708 µM | 0% |  | 
24 | O=C(N/N=C/c1ccccc1)/C(=C/c1cnn(-c2ccccc2)c1)c1ccc(O)cc1 | 1360 µM | 1350 µM | 9.64% |  | 
25 | O=C(N/N=C/c1ccc(Br)cc1)/C(=C/c1cnn(-c2ccccc2)c1)c1ccccc1 | 1500 µM | 1510 µM | 14.35% |  | 
26 | CSc1ccc(/C=N/NC(=O)/C(=C/c2cnn(-c3ccccc3)c2)c2ccccc2)cc1 | 440 µM | 437 µM | 22.8% |  | 
27 | COc1ccc(/C(=C\c2cnn(-c3ccccc3)c2)C(=O)N/N=C/c2ccc(O)cc2)cc1 | 1420 µM | 1410 µM | 12.04% |  | 
28 | CN(C)c1ccc(/C=N/NC(=O)/C(=C/c2cnn(-c3ccccc3)c2)c2ccc(C(F)(F)F)cc2)cc1 | 920 µM | 912 µM | 23.07% |  | 
